Measurements: ChEMBL document CHEMBL1122806 (J Med Chem, 1984)
Each block holds one compound with its values, some of them ahead of it. Square brackets hold non-standard residues; d marks the D form. Peptide text beside a SMILES is read from it. Sta = CC(C)C[C@H](N)[C@@H](O)CC(=O)O

How the values were obtained:
[1] = target: T1, Aminopeptidase N (Sus scrofa, UniProt P15145); test: Compound was evaluated for the inhibition of Aminopeptidase M (AP-M) and the inhibition constant was determined after preincubating the enzyme and inhibitor
T1 sequence (P15145 whole entry): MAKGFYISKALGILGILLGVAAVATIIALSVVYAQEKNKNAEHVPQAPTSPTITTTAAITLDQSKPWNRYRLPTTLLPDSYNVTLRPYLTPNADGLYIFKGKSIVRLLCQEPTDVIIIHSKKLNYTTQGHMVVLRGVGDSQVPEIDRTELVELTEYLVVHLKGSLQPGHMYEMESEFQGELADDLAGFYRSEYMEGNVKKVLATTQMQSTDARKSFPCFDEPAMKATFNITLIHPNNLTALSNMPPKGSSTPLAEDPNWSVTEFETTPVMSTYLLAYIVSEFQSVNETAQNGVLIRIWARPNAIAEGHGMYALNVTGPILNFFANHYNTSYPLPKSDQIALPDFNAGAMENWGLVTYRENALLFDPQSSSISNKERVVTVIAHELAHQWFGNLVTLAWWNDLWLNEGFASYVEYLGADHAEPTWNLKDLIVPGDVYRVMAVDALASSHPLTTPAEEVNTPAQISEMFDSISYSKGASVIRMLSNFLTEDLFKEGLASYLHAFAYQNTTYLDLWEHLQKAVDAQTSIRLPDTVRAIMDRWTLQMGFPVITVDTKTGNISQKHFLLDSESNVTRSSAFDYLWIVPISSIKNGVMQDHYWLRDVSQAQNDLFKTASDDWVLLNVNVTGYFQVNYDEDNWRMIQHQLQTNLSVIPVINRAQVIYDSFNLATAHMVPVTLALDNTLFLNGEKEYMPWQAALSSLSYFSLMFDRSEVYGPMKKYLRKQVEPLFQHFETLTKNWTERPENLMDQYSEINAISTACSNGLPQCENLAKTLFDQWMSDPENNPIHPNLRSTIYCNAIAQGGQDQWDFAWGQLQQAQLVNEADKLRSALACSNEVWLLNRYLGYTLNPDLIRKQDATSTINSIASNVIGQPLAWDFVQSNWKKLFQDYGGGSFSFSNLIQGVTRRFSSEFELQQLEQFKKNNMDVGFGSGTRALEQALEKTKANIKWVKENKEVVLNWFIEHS
Summary of the method: (§1)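 Initial rates came from reactions started by adding enzyme to substrate plus inhibitor. Final steady-state rates came after 15-20 min enzyme-inhibitor preincubation, with substrate added to start. Reaction velocities were analysed by Lineweaver-Burk plots.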

[2] = target: T1, Aminopeptidase N; test: Compound was evaluated for the inhibition of Aminopeptidase M (AP-M) from porcine kidney and the inhibition constant was determined after preincubating the enzyme and inhibitor; summary of the method: as §1
[3] = target: T1, Aminopeptidase N; test: Effect of inhibitor structure on the slow binding inhibition of Aminopeptidase M from porcine kidney was determined and the Ki was reported which is = k2/k1; summary of the method: as §1
[4] = target: T1, Aminopeptidase N; test: Effect of inhibitor structure on the slow binding inhibition of Aminopeptidase M from porcine kidney was determined and Ki was reported which is obtained by the equation Ki[k4/(k3 + k4)]; summary of the method: as §1
[5] = target: T1, Aminopeptidase N; test: Effect of inhibitor structure on the slow binding inhibition of aminopeptidase M was determined and Ki* was reported which is obtained by the equation Ki[k4/(k3 + k4)]; summary of the method: as §1
[6] = target: T1, Aminopeptidase N; test: Effect of inhibitor structure on the slow binding inhibition of aminopeptidase M was determined and the Ki was reported which is = k2/k1; summary of the method: as §1
[7] = target: Cytosol aminopeptidase (Sus scrofa) (UniProt P28839); test: Compound was evaluated for the inhibition of Leucine aminopeptidase from porcine kidney and the inhibition constant (Ka) was determined which is the apparent Km in the presence of tripeptide after preincubating the enzyme and inhibitor
Cytosol aminopeptidase (Sus scrofa), sequence (P28839 whole entry, looked up): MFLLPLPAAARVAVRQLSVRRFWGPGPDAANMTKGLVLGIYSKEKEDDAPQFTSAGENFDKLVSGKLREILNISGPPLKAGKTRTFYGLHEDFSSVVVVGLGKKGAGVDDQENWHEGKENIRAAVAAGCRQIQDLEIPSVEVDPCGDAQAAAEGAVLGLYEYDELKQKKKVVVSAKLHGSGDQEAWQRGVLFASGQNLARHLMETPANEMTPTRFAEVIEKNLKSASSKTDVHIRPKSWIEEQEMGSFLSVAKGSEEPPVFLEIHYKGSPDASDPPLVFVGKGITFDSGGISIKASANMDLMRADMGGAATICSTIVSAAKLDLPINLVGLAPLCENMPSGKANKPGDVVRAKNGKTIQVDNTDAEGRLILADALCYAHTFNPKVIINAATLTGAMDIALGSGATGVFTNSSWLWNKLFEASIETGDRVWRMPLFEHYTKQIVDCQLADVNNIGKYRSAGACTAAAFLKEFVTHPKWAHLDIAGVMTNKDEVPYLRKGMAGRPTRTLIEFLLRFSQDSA

Ki [1]: 11.8 µM
SMILES: CC(C)C[C@H](NC(=O)[C@@H](O)[C@H](N)CC(C)C)C(=O)O

Ki [1]: 0.18 µM
SMILES: CC(C)CCNC(=O)[C@@H](NC(=O)[C@@H](NC(=O)[C@H](O)[C@@H](N)CC(C)C)C(C)C)C(C)C

Ki [2]: 1000 µM
SMILES: CC(C)CCNC(=O)[C@@H](NC(=O)[C@@H](NC(=O)C[C@H](O)[C@@H](N)CC(C)C)C(C)C)C(C)C

Ki [2]: 16.3 µM
Ki [3]: 16 µM
Ki [4]: 16 µM
SMILES: CC(C)CCNC(=O)[C@H](O)[C@@H](N)Cc1ccccc1

Ki [5]: 0.9 µM
Ki [6]: 40 µM
Ki [1]: 0.94 µM
SMILES: CC(C)CC(N)C(O)C(=O)NC(C(=O)NC(CC(=O)O)C(=O)O)C(C)C (stereo unspecified)

Ki [1]: 25 µM
SMILES: CC(C)C[C@@H](N)CC(=O)N[C@H](C(=O)N[C@H](C(=O)N[C@@H](CC(=O)O)C(=O)O)C(C)C)C(C)C

Ka [7]: 0.0057
SMILES: CC(C)C[C@H](N)[C@@H](O)CC(=O)N[C@H](C(=O)N[C@H](C(=O)N[C@@H](CC(=O)O)C(=O)O)C(C)C)C(C)C (H-[Sta]VVD-OH)
